Test results reported in ChEMBL document CHEMBL3600334, “Neolignans from Aristolochia fordiana Prevent Oxidative Stress-Induced Neuronal Death through Maintaining the Nrf2/HO-1 Pathway in HT22 Cells” (J Nat Prod, 2015).
Active and inactive are the calls of the source. No cut-off for these calls is given here.

Experiments:
HT-22 [1] = assay: Neuroprotective activity in mouse HT22 cells assessed as protection against glutamate-induced cell death at 1 to 30 uM pretreated 30 mins before glutamate challenge measured after 24 hrs by MTT assay; type: functional, cell-based
Outline: (§1)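 HT22 cells seeded 10 000/well, 24 h. Compounds (0.1% DMSO vehicle) added 30 min before 2 mM glutamate, then 24 h. MTT (5 mg/mL) 2 h at 37 °C, formazan in DMSO, OD 570 nm. Fold of untreated control; mean ± SD, n = 6.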

HT-22 [2] = assay: Neuroprotective activity in mouse HT22 cells assessed as decrease of glutamate-induced decrease in Nrf2/HO-1 protein expression at 30 uM pretreated 30 mins before glutamate challenge measured after 12 hrs by Western blotting assay; type: functional, cell-based
HT-22 [3] = assay: Cytotoxicity against mouse HT22 cells assessed as cell viability at 30 uM after 24 hrs by MTT assay; type: cell-based; details: ht-22, 24 h
Outline: (§2)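 HT22 mouse hippocampal cells in DMEM/10% FBS, 37 °C, 5% CO2, seeded 10 000 cells/well and grown 24 h. Compounds added from DMSO stock (0.1% DMSO vehicle) for 24 h. MTT (5 mg/mL) 2 h at 37 °C, formazan dissolved in DMSO, OD 570 nm. Expressed as fold of untreated control; n = 6 wells.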

HT-22 [4] = assay: Neuroprotective activity in mouse HT22 cells assessed as decrease of glutamate-induced increase in LDH level at 30 uM pretreated 30 mins before glutamate challenge measured after 24 hrs
HT-22 [5] = assay: Neuroprotective activity in mouse HT22 cells assessed as decrease of glutamate-induced ROS production at 30 uM pretreated 30 mins before glutamate challenge measured after 12 hrs using H2DCF-DA staining by fluorescence assay; type: functional, cell-based
Outline: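 HT22 cells given 30 μM compound 30 min before 2 mM glutamate for 12 h. After a PBS wash, stained with 10 μM H2-DCF-DA in serum-free medium, 25 min, 37 °C, dark. Cells photographed, then lysed in 1% Triton X-100/PBS 10 min at 37 °C. Fluorescence read at ex 490/em 525 nm, as percent of untreated control.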

HT-22 [6] = assay: Cytotoxicity against mouse HT22 cells assessed as […] at 30 uM after 24 hrs by MTT assay; type: cell-based; details: ht-22, 24 h; outline: as §2
HT-22 [7] = assay: Effect on Nrf2/HO-1 protein expression in mouse HT22 cells at 30 uM after 12 hrs by Western blotting assay
HT-22 [8] = assay: Neuroprotective activity in mouse HT22 cells assessed as protection against glutamate-induced cell death pretreated 30 mins before glutamate challenge measured after 24 hrs by MTT assay; type: functional, cell-based; outline: as §1
HT-22 [9] = assay: Neuroprotective activity in mouse HT22 cells assessed as decrease of glutamate-induced decrease in Bcl-2 protein expression at 30 uM pretreated […] by Western blotting assay
HT-22 [10] = assay: Neuroprotective activity in mouse HT22 cells assessed as protection against glutamate-induced change in cell morphology at 1 to 30 uM pretreated 30 mins before glutamate challenge measured after 24 hrs by MTT assay; type: functional, cell-based; details: in the assay text read “by photomicroscopy” for “by MTT assay”
Outline: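 HT22 cells given compounds 30 min before 2 mM glutamate for 24 h. Morphology then photographed under a photomicroscope.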

| Compound | Activity (HT-22 [1]) | Activity (HT-22 [2]) | Activity (HT-22 [3]) | Activity (HT-22 [4]) | Activity (HT-22 [5]) | Activity (HT-22 [6]) | Activity (HT-22 [7]) | Activity (HT-22 [8]) | Activity (HT-22 [9]) | Activity (HT-22 [10]) |
| --- | --- | --- | --- | --- | --- | --- | --- | --- | --- | --- |
| C/C=C/c1cc(OC)c2oc(-c3ccc(O)c(OC)c3)c(C)c2c1 | Active | Active | Non-toxic | Active | Active | Toxic | inactive | Dose-dependent effect | Active | Active |
| C/C=C/c1cc(OC)c2oc(-c3ccc(O)cc3)c(C)c2c1 | Active | Active | Non-toxic | Active | Active | – | inactive | Dose-dependent effect | Active | Active |
| COc1cc([C@H]2O[C@@H](c3ccc(O)c(OC)c3)[C@@H](C)[C@@H]2C)ccc1O | Active | Active | Non-toxic | Active | Active | – | inactive | Dose-dependent effect | Active | Active |
| C/C=C/c1cc(OC)c2c(c1)[C@@H](C)[C@H](c1ccc(O)c(OC)c1)O2 [LICARINE A] | Active | Active | Non-toxic | Active | Active | – | inactive | Dose-dependent effect | Active | Active |
| COc1cc([C@H]2O[C@@H](c3ccc(O)c(OC)c3)[C@H](C)[C@@H]2C)ccc1O [NECTANDRIN B] | Active | Active | Non-toxic | Active | Active | – | inactive | Dose-dependent effect | Active | Active |
| C/C=C/c1ccc2oc(-c3ccc(O)cc3)c(C)c2c1 [RATANIAPHENOL II] | Active | Active | Non-toxic | Active | Active | Toxic | inactive | Dose-dependent effect | Active | Active |
